Casp6 inh: blocks human caspase-6 cleavage activity; P55212; purified caspase-6, Z-VEID-R110 cleavage fluorescence; inhibition, % at 12.5 µM; hit rate 0.53% among 350,000; AID 686996;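 active means mean inhibition across replicates at least about 35%, with every replicate also reaching that limit, limit read from the data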;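 further: 0% = median of neutral control wells and 100% = no fluorescence left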
UCH37 inh: inhibitors of human deubiquitinating enzyme UCH37 | inhibition, % (test concentration not listed) | hit rate 0.33% among 330,000 | Q9Y5K5 | purified proteasome/UCH37, Ub-AMC cleavage fluorescence;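 active means mean inhibition over replicate wells above about 20%, limit read from the data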;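 further: 0% = compound-free wells with enzyme and 100% = wells lacking proteasome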
Target sequence (Q9Y5K5 whole entry, looked up): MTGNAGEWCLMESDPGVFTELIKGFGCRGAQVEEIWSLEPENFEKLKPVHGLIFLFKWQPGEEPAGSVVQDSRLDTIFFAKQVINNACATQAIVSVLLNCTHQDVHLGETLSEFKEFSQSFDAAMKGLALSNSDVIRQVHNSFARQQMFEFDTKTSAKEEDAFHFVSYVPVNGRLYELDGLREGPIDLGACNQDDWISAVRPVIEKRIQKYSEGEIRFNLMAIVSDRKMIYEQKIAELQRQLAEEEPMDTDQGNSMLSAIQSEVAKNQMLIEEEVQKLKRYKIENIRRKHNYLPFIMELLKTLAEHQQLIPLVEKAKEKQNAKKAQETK
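Material: Human UCH37 enzyme supplied as purified proteasome complex | Schedule: 30 min preincubation with enzyme, 25 min cleavage at room temperature | Detection: AMC fluorescence 355/460 nm | Measure: % inhibition of Ub-AMC cleavage fluorescence | Controls: Wells without proteasome as full block, compound-free enzyme plus substrate as uninhibited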
SIRT5 block: inhibitors of human sirtuin-5 desuccinylase | Q9NXA8 | Purified SirT5, succinyl-peptide AMC, trypsin-coupled fluorescence | inhibition, % at 15 µM | hit rate 1.1% among 330,000; in the data active means inhibition above about 15%
NSD2 inh: inhibitors of human histone methyltransferase NSD2. O96028. NSD2 peptide methylation, AlphaScreen, 120 min. inhibition, % at 12.5 µM. hit rate 0.54% among 310,000; in the data active means inhibition above about 50%
FGF22 binding-1: binders of recombinant human FGF22 by thermal shift. Q9HCT0. SYPRO orange fluorescence; percent of sucrose octasulfate shift, DMSO zero. activity (Tm shift, normalised), % at 9.99 µM. hit rate 1.5% among 340,000. AID 651658;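 active means mean Tm shift, scaled 0 neutral to 100 positive control, at about 1.3% or above, every replicate too, limit read from the data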
Target sequence (Q9HCT0 whole entry, looked up): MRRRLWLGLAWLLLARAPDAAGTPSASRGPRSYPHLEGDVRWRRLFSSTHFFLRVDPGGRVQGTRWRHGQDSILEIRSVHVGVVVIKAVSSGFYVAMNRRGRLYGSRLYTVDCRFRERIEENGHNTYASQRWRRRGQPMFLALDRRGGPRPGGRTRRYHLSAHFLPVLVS
FGF22 binding-2: binders of human FGF22 by thermal shift; shares compounds with FGF22 binding-1; recombinant FGF22 thermal shift, SYPRO orange fluorescence; thermal shift activity, °C (ΔTm) at 38 µM; hit rate 2% among 1,000; AID 720646;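 active means fitted rise in melting shift crosses a set limit at or below the top valid dose tested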
FGF22 TSA DP: binds human FGF22 shifting its melting temperature; shares compounds with FGF22 binding-1; 50 tested, under 10 active; Thermal shift assay, SYPRO orange, melting temperature shift; Tm shift (activity), % at 38 µM;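 active means compounds whose fitted dose curve of melting temperature shift rises past a set threshold within the tested doses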
TSA no protein: compound-only SYPRO artifact for FGF22 binders | shares compounds with FGF22 binding-1 | compound-only SYPRO orange thermal shift counter-screen, no protein | hit rate 2% among 1,000 | AC50, µM (series often up to 38 µM);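 active means rising signal whose fitted curve reaches the 0.54 level within the top valid dose, showing a melting point, actives reach about 13 µM in these data; inactive means the rest, including activity in the opposite direction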; further: value is where the raw curve crosses a fixed level and not half-maximal
CASP1 counter: blocks human caspase-1 in a selectivity counter-screen; purified caspase-1, Z-YVAD-R110 cleavage fluorescence; activity change, negative = inhibition, % at 35 µM; shares compounds with Casp6 inh; AID 743289; 100 tested, under 10 active;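 active means compounds lowering fluorescence whose fitted half-maximal concentration is no more than twice their top tested dose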
* = called active by the depositor; i = inactive; . = no result given; ! = not active in a repeat; [ ] = dose if it differs, or a comment. Shown are actives, neighbours in structure and some others; about 2.6% of the full set was active somewhere.

SMILES	Casp6 inh	UCH37 inh	SIRT5 block	NSD2 inh	FGF22 binding-1	FGF22 binding-2	TSA no protein	others
N#C[C@H]1[C@@H](c2ccc(-c3ccc(F)cc3)cc2)[C@H](CO)N1c1nc(-c2ccccc2)cs1	0.0	.	0.9	.	0.0	.	.
CCc1cc(-c2n[nH]c(C)c2-c2ccc3c(c2)OCCO3)c(O)cc1O	.	.	.	.	.	.	.	FGF22 TSA DP=0.1
Cc1ccc(-c2ccc([C@@H]3[C@@H](CO)N4C(=O)CN(C(=O)c5ccc(F)cc5)C[C@H]34)cc2)cc1	0.1	.	-2.5	.	1.2*	-0.125	i
COc1cccc(-c2cn(CC[C@H]3CC[C@H](NC(=O)CC4CC4)[C@H](CO)O3)nn2)c1	-3.4	.	1.3	.	-0.4	.	.
Cc1ccc(S(=O)(=O)N(C)C[C@H]2Oc3ccc(NC(=O)Nc4ccccc4)cc3CC(=O)N([C@@H](C)CO)C[C@H]2C)cc1	0.2	.	1.9	.	-0.2	.	.
CC(C)CC#Cc1ccc([C@H]2[C@H](CO)N3C(=O)CN(C(=O)CN4CCOCC4)C[C@@H]23)cc1	.	.	-3.5	.	.	.	.
COc1ccc(-c2nnn(CC(=O)N(Cc3ccco3)C(C(=O)NCC3CCCO3)c3ccco3)n2)cc1 (stereo not given)	1.7	.	1.4	3.4	0.3	.	.
COc1cc(/C=C2\C(=N)N3N=C(S(C)(=O)=O)SC3=NC2=O)ccc1OCCOc1ccc(C)cc1	16.3	5.0	8.1	5.6	0.6	.	.
CCOC(=O)c1c(N=CN(C)C)sc(C=NNc2ccccc2)c1-c1ccccc1	.	1.0	.	.	.	.	.
O=[N+]([O-])c1ccc(N/N=C/c2ccc[nH]2)cc1	0.7	.	3.7	9.0	3.1*	0.23	i
O=C1Cc2ccccc2C(=O)N1c1cccc(Cl)c1	35.2*	3.3	2.7	1.2	2.2*	0.02	i
CC(C)C#Cc1cnc2c(c1)C(=O)N([C@@H](C)CO)C[C@@H](C)[C@@H](CN(C)C(=O)c1cnccn1)O2	1.0	.	-0.1	.	1.6*	-0.002[42 µM]	i
CC(=O)c1c(C)[nH]c(C(=O)Nc2ccc(F)cc2F)c1C	-5.9	-0.6	0.6	-0.2	0.1	.	.
Nc1cc2c(cc1Br)[nH]c(=O)c1ccccc12	42.4*	.	-0.7	.	-0.2	.	.	CASP1 counter=5.7
CNC[C@H]1Oc2ccc(NC(=O)Nc3ccccc3)cc2C(=O)N([C@H](C)CO)C[C@@H]1C	1.0	.	1.4	.	0.2	.	.
C[C@H](CO)N1C[C@H](C)[C@H](CN(C)C(=O)c2cc(-c3ccccc3)on2)OCc2cnnn2CCCC1=O	4.1	.	17.9*!	.	29.8*!	0.091	i
O=C(COC(=O)c1ccccc1)Nc1ncc([N+](=O)[O-])s1	84.4*	5.3	20.9*	83.1*	0.6	.	.	CASP1 counter=-6.7
O=C(C[C@H]1CC[C@H]2[C@@H](COC[C@@H](O)CN2C(=O)c2cccnc2)O1)NC1Cc2ccccc2C1	1.3	.	0.5	.	0.2	.	.
N#Cc1cccc(NC(=O)c2ccc(S(=O)(=O)N3CCOCC3)cc2)c1	0.9	2.6	4.5	.	2.7*	0.108	i
COc1ccccc1-c1cnc2c(c1)C(=O)N([C@@H](C)CO)C[C@H](C)[C@H](CN(C)C(=O)c1cccnc1)O2	-2.4	.	-2.6	.	1.9*	0.271	i
O=C(NC1CC1)c1cccc(NC(=O)c2cnn(-c3ccccc3)n2)c1	-4.1	4.3	-0.8	.	1.4*	0.036	i
O=C(Nc1cc(Cl)cc(Cl)c1)N[C@@H]1CC[C@@H](CCNS(=O)(=O)c2cccc(F)c2)O[C@@H]1CO	-0.2	.	2.5	.	2.7*!	-0.311[42 µM]	i	FGF22 TSA DP=-0.3
C[C@H]1CN([C@@H](C)CO)C(=O)c2cc(C3=CCCCC3)cnc2O[C@H]1CN(C)Cc1ccccc1F	0.8	.	-1.6	.	0.1	.	.
C[C@@H]1CCCCO[C@@H](CN(C)S(=O)(=O)c2ccc(Cl)cc2)[C@@H](C)CN([C@H](C)CO)C(=O)c2cc(NS(=O)(=O)c3ccc(Cl)cc3)ccc2O1	.	.	.	.	-0.4	.	.
COc1ccc2c3c([nH]c2c1)[C@H](CO)N(Cc1cc(F)ccc1F)CC31CCN(C(=O)C2CCC2)CC1	-4.0	.	-1.3	.	0.1	.	.
SMILES	Casp6 inh	UCH37 inh	SIRT5 block	NSD2 inh	FGF22 binding-1	FGF22 binding-2	TSA no protein	others
CC(=O)Nc1ccc(/C=N/NC(=O)c2cc(-c3ccco3)nc3ccccc23)cc1	1.7	.	8.0	-0.8	0.3	.	.
O=C(NCC1CCCO1)C(=O)NN=Cc1cc(Cl)ccc1O (stereo not given)	.	5.5	.	.	.	.	.
O=C(O)/C(=C\c1ccc(Cl)c([N+](=O)[O-])c1)c1ccc(S(=O)(=O)N2CCCC2)s1	69.6*	10.8	8.7	49.4	0.2	.	.	CASP1 counter=10.9
C[C@@H]1CN([C@H](C)CO)C(=O)CCCn2cc(nn2)CO[C@@H]1CN(C)C(=O)Oc1ccccc1	1.0	.	0.2	.	-0.2	.	.
Oc1cc(O)cc(C=Cc2ccc(O)c(O)c2)c1	76.0*	.	.	89.9*	2.0*	0.073	i	CASP1 counter=-8.0
O=C(Nc1ccc2c(c1)OCO2)c1ccc(NC2CC2)c([N+](=O)[O-])c1	3.8	5.4	-3.9	3.7	1.6*	0.605	i
COc1ccc(C=Nn2c(C)nc3ccccc3c2=O)cc1OC	.	4.7	.	.	.	.	.
C/C(CC(=O)Nc1ccc2c(c1)OCCO2)=N\NC(=O)COc1ccc(C)cc1Br	1.7	.	-3.6	8.8	2.9*	0.005	i
Cc1ccc(S(=O)(=O)N[C@H]2C=C[C@H](CC(=O)N3CCc4ccccc4C3)O[C@H]2CO)cc1	1.5	.	-1.6	.	1.3*	0.048[42 µM]	i
O=C(C[C@@H]1CC[C@H]2[C@@H](COC[C@@H](O)CN2C(=O)c2ccccc2F)O1)NCc1ccccc1	-0.2	.	1.4	.	1.8*	0.033[42 µM]	i
O=C(C[C@@H]1CC[C@H]2[C@@H](COC[C@@H](O)CN2Cc2ccccc2)O1)NCCc1ccccc1	0.4	.	-4.2	.	.	.	.
Cc1ccc(S(=O)(=O)N[C@H]2C=C[C@@H](CC(=O)NCc3ccc(Cl)c(Cl)c3)O[C@H]2CO)cc1	-1.1	.	-2.2	.	1.3*	0.124	i
O=C(Nc1ccc(S(=O)(=O)N2CCCC2)cc1)c1ccccc1	0.3	5.7	-0.8	-1.9	1.6*	-0.152	i	FGF22 TSA DP=0.0
O=S(=O)(Nc1cc(Cl)ccc1-n1cncn1)c1ccc(F)cc1	-2.7	-0.5	-1.2	0.5	1.5*	-0.013	i
COCC(=O)Nc1ccc2c(c1)[C@H]1C[C@@H](CC(=O)NCc3ccccn3)O[C@H](CO)[C@H]1O2	2.3	.	10.9	.	1.3*	-0.032	i
O=C(NN=Cc1ccc2cccc(OCc3ccccc3)c2n1)c1ccc(Br)cc1	.	-231.1	.	.	.	.	.
O=C(NCc1ccccc1)[C@H]1[C@H](CO)[C@H]2Cn3c(cccc3=O)[C@@H]1N2Cc1cccnc1	-5.0	.	0.5	.	-0.3	.	.
O=C(OC1CCOC1=O)c1ccc(Cl)c(S(=O)(=O)N2CCCCC2)c1 (stereo not given)	7.9	1.0	-1.3	-1.1	0.1	.	.

Screening results from PubChem.
